Reference: ChEMBL document CHEMBL1914346, “Discovery and synthesis of novel substituted benzocoumarins as orally active lipid modulating agents” (Bioorg Med Chem Lett, 2011)

Legend:
[1] = system: Syrian golden hamster; test: Antidyslipidemic activity in high fat diet-fed dyslipidemic syrian golden hamster model assessed as decrease in serum triglyceride level at 10 mg/kg, po administered once daily for 7 days relative to vehicle treated control; type: functional, Mesocricetus auratus; set-up: scale not given: the % may be the effect or the level left
Summary of the method: (§1)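 Male Golden Syrian hamsters, 12 weeks old, 110 ± 10 g, eight per group, fed high-fat diet plus fructose daily on days 1–10. Oral dosing once daily on days 4–10 in 0.1% gum acacia; HFD-fed vehicle animals served as controls. After the last dose, retro-orbital blood was taken into EDTA and plasma lipids were measured enzymatically on an autoanalyzer. Results are % change versus HFD controls; t-test/ANOVA, p<0.05.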

[2] = system: Syrian golden hamster; test: Antidyslipidemic activity in high fat diet-fed dyslipidemic syrian golden hamster model assessed as decrease in serum total cholesterol level at 10 mg/kg, po administered once daily for 7 days relative to vehicle treated control; type: functional, Mesocricetus auratus; set-up: scale not given: the % may be the effect or the level left; summary of the method: as §1
[3] = system: Syrian golden hamster; test: Antidyslipidemic activity in high fat diet-fed dyslipidemic syrian golden hamster model assessed as increase in serum HDL level at 10 mg/kg, po administered once daily for 7 days relative to vehicle treated control; type: functional, Mesocricetus auratus; summary of the method: as §1
[4] = system: Syrian golden hamster; test: Antidyslipidemic activity in high fat diet-fed dyslipidemic syrian golden hamster model assessed as decrease in serum LDL level at 10 mg/kg, po administered once daily for 7 days relative to vehicle treated control; type: functional, Mesocricetus auratus; set-up: scale not given: the % may be the effect or the level left; summary of the method: as §1
[5] = system: Syrian golden hamster; test: Antidyslipidemic activity in high fat diet-fed dyslipidemic syrian golden hamster model assessed as increase in serum ratio of serum HDL/total cholesterol level at 10 mg/kg, po administered once daily for 7 days relative to vehicle treated control; type: functional, Mesocricetus auratus; summary of the method: as §1
[6] = Antioxidant activity assessed as trolox equivalent by TEAC assay; type: functional
[7] = system: Syrian golden hamster; test: Toxicity in syrian golden hamster; type: organism-based, Mesocricetus auratus; details: in vivo
Summary of the method: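 HFD-fed male Golden Syrian hamsters, eight per group, dosed orally at 10 mg/kg once daily for 7 days in 0.1% gum acacia. Body weight was recorded daily and food intake was monitored, then compared with HFD vehicle controls.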

[8] = system: Syrian golden hamster; test: Antidyslipidemic activity in high fat diet-fed dyslipidemic syrian golden hamster model assessed as increase in serum LDL level at 10 mg/kg, po administered once daily for 7 days relative to vehicle treated control; type: functional, Mesocricetus auratus; summary of the method: as §1

SMILES	Activity [1] [%]	Activity [2] [%]	Activity [3] [%]	Activity [4] [%]	Activity [5] [%]	Activity [6] [mM]	Activity [7]	Activity [8] [%]
Cc1cccc(C)c1N/C=C1\C=C(C=O)c2c(ccc3c(C)cc(=O)oc23)C1=O	16	30	1	40	43	0.99	Non-toxic	
Cc1cc(=O)oc2c3c(ccc12)C(=O)/C(=C/Nc1ccccc1O)C=C3C=O	42	3	15		19	0.36	Non-toxic	12
COc1cccc(CN/C=C2\C=C(C=O)c3c(ccc4c(C)cc(=O)oc34)C2=O)c1	52	47	3	59	93	1.26	Non-toxic	
